# Source: ChEMBL document CHEMBL1126244, “HIV-1 protease inhibitors based on hydroxyethylene dipeptide isosteres: an investigation into the role of the P1' side chain on structure-activity” (J Med Chem, 1992)
# What was measured:
# [1] = target: Human immunodeficiency virus type 1 protease (Human immunodeficiency virus 1, UniProt Q72874); assay: Inhibition of HIV-1 protease
# [2] = system: Human immunodeficiency virus 1; assay: Ex vivo antiviral activity in H9 T-lymphoid cells infected with HIV-1(IIIB).; type: functional; settings: read-out: MIC100
# Procedure, shortened: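 Human H9 T-lymphoid cells acutely infected with HIV-1 IIIB isolate, MOI 0.01; compound added in DMSO at time of infection, refreshed every 2–3 days when culture sampled and half the medium replaced. Spread read by indirect immunofluorescence (anti-HIV-1 human serum primary antibody) at 14 days; MIC100 = minimum concentration completely preventing spread of infection through the culture, in nM.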
SMILES,IC50 [1] [nM],MIC [2] [µM]
CC(C)(C)OC(=O)N[C@@H](Cc1ccccc1)[C@@H](O)C[C@@H](C/C=C/c1ccccc1)C(=O)N[C@H]1c2ccccc2C[C@H]1O,0.23,0.4
Cc1ccc(C[C@H](C[C@H](O)[C@H](Cc2ccccc2)NC(=O)OC(C)(C)C)C(=O)N[C@H]2c3ccccc3C[C@H]2O)cc1,0.29,0.2
CC(C)C[C@H](NC(=O)[C@H](Cc1ccccc1)C[C@H](O)[C@H](Cc1ccccc1)NC(=O)OC(C)(C)C)C(=O)N[C@@H](Cc1ccccc1)C(N)=O,0.42,3
CC(C)C[C@H](NC(=O)[C@H](CCCc1ccccc1)C[C@H](O)[C@H](Cc1ccccc1)NC(=O)OC(C)(C)C)C(=O)N[C@@H](Cc1ccccc1)C(N)=O,0.36,
CC(C)(C)OC(=O)N[C@@H](Cc1ccccc1)[C@@H](O)C[C@@H](Cc1ccc(CCO)cc1)C(=O)N[C@H]1c2ccccc2C[C@H]1O,0.16,0.05
CC(C)C[C@H](NC(=O)[C@H](Cc1cccc2ccccc12)C[C@H](O)[C@H](Cc1ccccc1)NC(=O)OC(C)(C)C)C(=O)N[C@@H](Cc1ccccc1)C(N)=O,1.2,
CSc1ccc(C[C@H](C[C@H](O)[C@H](Cc2ccccc2)NC(=O)OC(C)(C)C)C(=O)N[C@H]2c3ccccc3C[C@H]2O)cc1,0.22,
CC(C)(C)OC(=O)N[C@@H](Cc1ccccc1)[C@@H](O)C[C@@H](Cc1ccc(S(C)(=O)=O)cc1)C(=O)N[C@H]1c2ccccc2C[C@H]1O,0.17,
CC(C)(C)OC(=O)N[C@@H](Cc1ccccc1)[C@@H](O)C[C@@H](C/C=C/c1ccc(O)cc1)C(=O)N[C@H]1c2ccccc2C[C@H]1O,0.17,0.2
CC(C)(C)OC(=O)N[C@@H](Cc1ccccc1)[C@@H](O)C[C@@H](Cc1ccc(CN2CCOCC2)cc1)C(=O)N[C@H]1c2ccccc2C[C@H]1O,1.15,0.1
CC(C)(C)OC(=O)N[C@@H](Cc1ccccc1)[C@@H](O)C[C@@H](Cc1ccc([N+](=O)[O-])cc1)C(=O)N[C@H]1c2ccccc2C[C@H]1O,0.27,
CC(C)(C)OC(=O)N[C@@H](Cc1ccccc1)[C@@H](O)C[C@@H](C/C=C/c1ccc(OCCN2CCOCC2)cc1)C(=O)N[C@H]1c2ccccc2C[C@H]1O,,0.05
CC(C)(C)OC(=O)N[C@@H](Cc1ccccc1)[C@@H](O)C[C@@H](Cc1ccccc1)C(=O)N[C@H]1c2ccccc2C[C@H]1O,0.23,0.4
CC(C)(C)OC(=O)N[C@@H](Cc1ccccc1)[C@@H](O)C[C@@H](Cc1ccc(F)cc1)C(=O)N[C@H]1c2ccccc2C[C@H]1O,0.44,
CC(C)(C)OC(=O)N[C@@H](Cc1ccccc1)[C@@H](O)C[C@@H](Cc1ccc(C(F)(F)F)cc1)C(=O)N[C@H]1c2ccccc2C[C@H]1O,0.26,
CC(C)(C)OC(=O)N[C@@H](Cc1ccccc1)[C@@H](O)C[C@@H](Cc1ccc(N)cc1)C(=O)N[C@H]1c2ccccc2C[C@H]1O,0.31,0.2
CC(C)(C)OC(=O)N[C@@H](Cc1ccccc1)[C@@H](O)C[C@@H](Cc1ccc(I)cc1)C(=O)N[C@H]1c2ccccc2C[C@H]1O,0.72,
COCCOCOCCc1ccc(C[C@H](C[C@H](O)[C@H](Cc2ccccc2)NC(=O)OC(C)(C)C)C(=O)N[C@H]2c3ccccc3C[C@H]2O)cc1,0.13,0.1
CC(C)(C)OC(=O)N[C@@H](Cc1ccccc1)[C@@H](O)C[C@@H](Cc1cccc(O)c1)C(=O)N[C@H]1c2ccccc2C[C@H]1O,0.21,
COC(CCc1ccc(C[C@H](C[C@H](O)[C@H](Cc2ccccc2)NC(=O)OC(C)(C)C)C(=O)N[C@H]2c3ccccc3C[C@H]2O)cc1)OC,0.08,

SMILES,IC50 [1] [nM],MIC [2] [µM]
C[C@H](C[C@H](O)[C@H](Cc1ccccc1)NC(=O)OC(C)(C)C)C(=O)N[C@H]1c2ccccc2C[C@H]1O,62.7,
CC(C)(C)OC(=O)N[C@@H](Cc1ccccc1)[C@@H](O)C[C@@H](Cc1ccc(C(C)(C)C)cc1)C(=O)N[C@H]1c2ccccc2C[C@H]1O,0.27,0.2
CC[C@H](C[C@H](O)[C@H](Cc1ccccc1)NC(=O)OC(C)(C)C)C(=O)N[C@H]1c2ccccc2C[C@H]1O,34.7,
CC(C)(C)OC(=O)N[C@@H](Cc1ccccc1)[C@@H](O)C[C@@H](Cc1ccc(O)cc1)C(=O)N[C@H]1c2ccccc2C[C@H]1O,,0.05
CC(C)C[C@H](NC(=O)[C@H](Cc1ccc(-c2ccccc2)cc1)C[C@H](O)[C@H](Cc1ccccc1)NC(=O)OC(C)(C)C)C(=O)N[C@@H](Cc1ccccc1)C(N)=O,0.43,
COCCN(CCCc1ccc(C[C@H](C[C@H](O)[C@H](Cc2ccccc2)NC(=O)OC(C)(C)C)C(=O)N[C@H]2c3ccccc3C[C@H]2O)cc1)CCOC,0.59,0.2
CN(C)CCCc1ccc(C[C@H](C[C@H](O)[C@H](Cc2ccccc2)NC(=O)OC(C)(C)C)C(=O)N[C@H]2c3ccccc3C[C@H]2O)cc1,0.6,
CC(C)(C)OC(=O)N[C@@H](Cc1ccccc1)[C@@H](O)C[C@@H](Cc1ccc(CCC[N+](C)(C)C)cc1)C(=O)N[C@H]1c2ccccc2C[C@H]1O,0.91,0.1
CC(C)(C)OC(=O)N[C@@H](Cc1ccccc1)[C@@H](O)C[C@@H](Cc1ccc(CCCO)cc1)C(=O)N[C@H]1c2ccccc2C[C@H]1O,0.1,0.05
CC(C)(C)OC(=O)N[C@@H](Cc1ccccc1)[C@@H](O)C[C@@H](Cc1ccc(CCCN2CCSCC2)cc1)C(=O)N[C@H]1c2ccccc2C[C@H]1O,1,
CC(C)C[C@H](NC(=O)[C@H](C)C[C@H](O)[C@H](Cc1ccccc1)NC(=O)OC(C)(C)C)C(=O)N[C@@H](Cc1ccccc1)C(N)=O,6,
CN(C)Cc1ccc(C[C@H](C[C@H](O)[C@H](Cc2ccccc2)NC(=O)OC(C)(C)C)C(=O)N[C@H]2c3ccccc3C[C@H]2O)cc1,1.4,
CC(C)(C)OC(=O)N[C@@H](Cc1ccccc1)[C@@H](O)C[C@@H](Cc1ccc(CO)cc1)C(=O)N[C@H]1c2ccccc2C[C@H]1O,0.17,
C[S+]([O-])c1ccc(C[C@H](C[C@H](O)[C@H](Cc2ccccc2)NC(=O)OC(C)(C)C)C(=O)N[C@H]2c3ccccc3C[C@H]2O)cc1 (stereo partly specified),0.51,
CC(C)C[C@H](NC(=O)[C@H](C/C=C/c1ccccc1)C[C@H](O)[C@H](Cc1ccccc1)NC(=O)OC(C)(C)C)C(=O)N[C@@H](Cc1ccccc1)C(N)=O,0.23,6
CC(C)(C)OC(=O)N[C@@H](Cc1ccccc1)[C@@H](O)C[C@@H](Cc1c(F)c(F)c(F)c(F)c1F)C(=O)N[C@H]1c2ccccc2C[C@H]1O,0.6,
CC(C)(C)OC(=O)N[C@@H](Cc1ccccc1)[C@@H](O)C[C@@H](CCc1cnc2ccccc2n1)C(=O)N[C@H]1c2ccccc2C[C@H]1O,0.17,
CCCCCCCCCCCCCCC[C@H](C[C@H](O)[C@H](Cc1ccccc1)NC(=O)OC(C)(C)C)C(=O)N[C@H]1c2ccccc2C[C@H]1O,> 3000,
CC(C)(C)OC(=O)N[C@@H](Cc1ccccc1)[C@@H](O)C[C@@H](Cc1ccc(CCCN2CCOCC2)cc1)C(=O)N[C@H]1c2ccccc2C[C@H]1O,0.43,0.2
COCCOCOCCCc1ccc(C[C@H](C[C@H](O)[C@H](Cc2ccccc2)NC(=O)OC(C)(C)C)C(=O)N[C@H]2c3ccccc3C[C@H]2O)cc1,0.07,0.05
